Measured values collected from several papers.
Compare with care: the assays were run in different laboratories.
Target: Tyrosine-protein kinase CSK (CSK, Homo sapiens, UniProt P41240)

SMILES	test	system	setting	quantity	value
COc1ccc2cc(OCC3(C(=O)O)CN(C(=O)c4ccc(F)cc4)C3)ccc2c1	cell-free assay, competition with immobilised ligand		1 µM	remaining binding	100%
CCN(CC)CCNC(=O)c1c(C)[nH]c(/C=C2\C(=O)Nc3ccc(F)cc32)c1C	enzyme activity, inhibitor		0.3 µM	inhibition	-8%
CCN1CCN(Cc2ccc(NC(=O)c3ccc(C)c(Oc4ccnc5[nH]ccc45)c3)cc2C(F)(F)F)CC1	target engagement in cells, inhibitor, chemoproteomics	A-375	0.5 µM	inhibition	-14.9%
Nc1ncnc2occ(-c3ccc(NC(=O)Nc4cc(C(F)(F)F)ccc4F)cc3)c12	enzyme activity, inhibitor		20 µM	remaining activity	2%
Cc1sc(C(=O)NC2COC2)cc1-n1cc(NC(=O)Nc2c(F)cccc2Cl)cn1	enzyme activity, inhibitor		10 µM	remaining activity	98%
CNC(=O)c1cc(Oc2ccc(NC(=O)Nc3ccc(Cl)c(C(F)(F)F)c3)cc2)ccn1	enzyme activity, inhibitor		0.3 µM	inhibition	-7%
FC(F)c1nc2ccccc2n1-c1nc(N2CCOCC2)nc(N2CCOCC2)n1	enzyme activity, inhibitor		10 µM	remaining activity	84%
Cc1nc(Cc2cccc(C(F)(F)F)c2)sc1-c1ccc(C(N)=O)nc1	cell-free assay, competition with immobilised ligand		1 µM	remaining binding	88%
O=C1NC(=O)c2cc(Nc3ccc(F)cc3)c(Nc3ccc(F)cc3)cc21	enzyme activity, inhibitor		0.5 µM	remaining activity	92%
FC(F)(F)Oc1cccc(-c2cnc3ccc(-c4ccncc4)nn23)c1	enzyme activity, inhibitor, radiometric		5 µM	activity vs control	100%
Cc1ccc(Nc2nccc(N(C)c3ccc4c(C)n(C)nc4c3)n2)cc1S(N)(=O)=O	enzyme activity, inhibitor		0.3 µM	inhibition	-6%
Cc1nc(N2CC[C@@H](O)C2)ncc1-c1cc(C(F)(F)F)cc2[nH]ncc12	cell-free assay, competition with immobilised ligand		1 µM	remaining binding	100%
Cc1cc(NC(=O)c2cccc3cc(-c4cccc5[nH]nc(N)c45)ccc23)ccc1F	enzyme activity, inhibitor		0.1 µM	activity vs control	97%
C[C@@H]1CN(c2cc(-c3nn(C)c4ccc(OC5(C)CC5)cc34)ncn2)C[C@H](C)O1	cell-free assay, competition with immobilised ligand		1 µM	remaining binding	100%
CC(C)(C)c1nc(-c2cccc(NS(=O)(=O)c3c(F)cccc3F)c2F)c(-c2ccnc(N)n2)s1	enzyme activity, inhibitor, radiometric		1 µM	remaining activity	34%
CN(c1ncccc1CNc1nc(Nc2ccc3c(c2)CC(=O)N3)ncc1C(F)(F)F)S(C)(=O)=O	enzyme activity, inhibitor		1 µM	inhibition	29.1%

SMILES	test	system	setting	quantity	value
O=C1Nc2ccc(Cl)cc2C1=Cc1cc(Cl)c(O)c(Cl)c1	enzyme activity, inhibitor		0.5 µM	remaining activity	85%
CC(=O)N1CCC(c2ccc(C(=O)NC(=N)N)cc2C(F)(F)F)CC1	cell-free assay, competition with immobilised ligand		1 µM	remaining binding	100%
c1nc2c(Nc3ccc4c(c3)OCCO4)nc(Nc3ccc4c(c3)OCCO4)nc2[nH]1	enzyme activity, inhibitor		10 µM	activity vs control	18%
COc1cc2ncnc(Nc3ccc(Oc4ccccc4)cc3C)c2cc1OC	enzyme activity, inhibitor		1 µM	inhibition	91%
O=C(CSc1nc2nccnc2c(=O)n1CCc1ccccc1)Nc1nccs1	enzyme activity, inhibitor		10 µM	inhibition	6%
C[C@H](c1cccc(C#N)c1)n1cc(Cl)cc(C(N)=O)c1=N	cell-free assay, competition with immobilised ligand		1 µM	remaining binding	100%
CC(C)(C)C(=O)c1sc(NC2CCCCC2)nc1N	enzyme activity, inhibitor		10 µM	remaining activity	98%
COc1cc(-c2cn(C3CCc4ccccc4N(CC(F)(F)F)C3=O)nn2)ccc1-n1ccc(C)n1 (centres unmarked)	cell-free assay, competition with immobilised ligand		1 µM	remaining binding	100%
COc1cc(Cl)c(C(=O)N[C@@H](CN[C@H]2CC[C@@H](N)CC2)Cc2ccc(C#N)cc2)cc1-c1ccc(CN[C@H](C)c2ccc(C)cc2)o1	enzyme activity, inhibitor		1 µM	remaining activity	99%
C#Cc1cccc(Nc2ncnc3cc(OCCOC)c(OCCOC)cc23)c1	cell-free assay, inhibitor		0.5 µM	remaining signal	100%
CO[C@@H](C)c1c(Nc2ccc([C@H](N(C)C(=O)C3CCS(=O)(=O)CC3)C(F)(F)F)cc2)cnc2cc(Cl)nn12	cell-free assay, competition with immobilised ligand		1 µM	remaining binding	100%
Cc1nc(Nc2ncc(C(=O)Nc3c(C)cccc3Cl)s2)cc(N2CCN(CCO)CC2)n1	enzyme activity, inhibitor		0.5 µM	activity vs control	7.11%
O=C(Nc1cnn(-c2csc(C(=O)NC3COC3)c2)c1)Nc1ccccc1Cl	enzyme activity, inhibitor		5 µM	remaining activity	99.2%
COc1cc2nccc(Oc3ccc(NC(=O)c4c5n(n(-c6ccc(F)cc6)c4=O)CCCC5)cc3)c2cc1OC	enzyme activity, inhibitor		0.1 µM	inhibition	2%
COc1cc(Nc2cnc(C#N)c(O[C@H](C)CN(C)C)n2)ncc1-c1cnn(C)c1	enzyme activity, inhibitor, radiometric		10 µM	remaining activity	94%
COc1cc(/C=C/C(=O)CC(=O)/C=C/c2ccc(O)c(OC)c2)ccc1O	enzyme activity, inhibitor		1 µM	activity vs control	78%
